In ChEMBL document CHEMBL1131098, “Synthesis and antitumor activity of 4-aminomethylthioxanthenone and 5-aminomethylbenzothiopyranoindazole derivatives” (J Med Chem, 1998):

Legend:
Assay type in all cases: functional
[1] = organism: Mus musculus; assay: compound was tested for murine tumor growth inhibition,T/C value ([…]/control) in mice.
How it was run: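 BDF1 mice implanted bilaterally sc with 30–60-mg Panc03 fragments on day 0. Dosing iv at the maximum tolerated dose (LD10 or less), starting 3 days after implantation. Tumor growth inhibition expressed as %T/C; %T/C > 42 counted as not active.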

[2] = organism: Mus musculus; assay: The long term cures (LTC) value is the number of mice in a group with no palpable tumor.
How it was run: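 Panc03-bearing BDF1 mice (bilateral sc fragments) dosed iv at the maximum tolerated dose from day 3. Long-term cure is a mouse with no palpable tumor after at least 86 days, reported as cured mice over total mice per treatment group.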

[3] = tested on: Mus musculus; assay: In vivo antitumor activity measured in mice against the Panc 02 murine solid tumors.
[4] = tested on: Mus musculus; assay: In vivo antitumor activity measured in mice against the Colon26/A murine solid tumors.
[5] = tested on: Mus musculus; assay: In vivo antitumor activity measured in mice against the Colon38 murine solid tumors.
[6] = tested on: Mus musculus; assay: In vivo antitumor activity measured in mice against the Colon51 murine solid tumors.
[7] = tested on: Mus musculus; assay: In vivo antitumor activity measured in mice against the Mam16/C murine solid tumors.

SMILES | T/C [1] [%] | LTC [2] | T/C [3] [%] | T/C [4] [%] | T/C [5] [%] | T/C [6] [%] | T/C [7] [%]
CCN(CC)CCNc1ccc(CN2C(=O)c3ccccc3C2=O)c2sc3ccccc3c(=O)c12 | 38 |  |  |  |  |  | 
COc1cccc2c1C(=O)c1c(O)c3c(c(O)c1C2=O)C[C@@](O)(C(=O)CO)C[C@@H]3O[C@H]1C[C@H](N)[C@H](O)[C@H](C)O1 [DOXORUBICIN] |  | 0.2 | 35 | 7 | 0 | 21 | 0
